Assays:
[1] = biological target: T1, Adrenergic receptor alpha (Rattus norvegicus) (UniProt P15823+P23944+P43140+P22086+P19328+P22909); experiment: Binding affinity to alpha adrenergic receptors in rat aorta; type: tissue-based
How it was run: (§1)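 Helical strips of rat aorta (1.5–2 cm × 3–4 mm) were held in Krebs-Henseleit at 37 °C, gassed with 95% O2/5% CO2, at 2 g resting tension, and equilibrated about 2 h. Cumulative contraction curves were recorded isometrically, first for norepinephrine, then after washout and 1 h rest for the test agonist. pD2 (−log ED50) was derived by the Ariens–Van Rossum method. Intrinsic activity is the compound's maximum response divided by the norepinephrine maximum.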

[2] = Intrinsic activity of the compound, which is expressed as the ratio of the maximum response to the maximum response to norepinephrine; type: functional; how it was run: as §1
[3] = biological target: T1, Adrenergic receptor alpha (Rattus norvegicus); experiment: Ratio of maximum contraction of rat aorta elicited versus that elicited by noradrenaline (defined as intrinsic activity); type: functional, tissue-based; how it was run: as §1

Compound	pD2 [1]	Intrinsic [2]	Ratio [3]
Cc1ccc(C(O)CN)cc1O (stereo not drawn)	5.66	1.3	–
COc1cc(C(O)CN)ccc1O (stereo not drawn)	6.23	–	1.1
NCC(O)c1ccc(O)c(Br)c1 (stereo not drawn)	5.57	–	1.1
NCC(O)c1ccc(I)c(O)c1 (stereo not drawn)	4.99	–	0.9
NCC(O)c1ccc(O)cc1 (stereo not drawn)	6.08	–	1.1
CS(=O)(=O)Nc1cc(C(O)CN)ccc1O (stereo not drawn)	7.19	–	1.1
NCC(O)c1ccc(O)c(C(=O)O)c1 (stereo not drawn)	4.07	–	1
COC(=O)c1cc(C(O)CN)ccc1O (stereo not drawn)	4.85	–	0.9
CCc1cc(C(O)CN)ccc1O (stereo not drawn)	6.09	–	0.9
CCc1ccc(C(O)CN)cc1O (stereo not drawn)	5.2	–	1.1
NCC(O)c1cccc(O)c1 (stereo not drawn)	8.21	–	1
NCC(O)c1ccc(O)c(F)c1 (stereo not drawn)	6.78	–	1
NCC(O)c1ccc(Br)c(O)c1 (stereo not drawn)	5.58	–	1
Cc1cc(C(O)CN)ccc1O (stereo not drawn)	5.96	–	1
CC(C)c1cc(C(O)CN)ccc1O (stereo not drawn)	6.53	–	1.2
NCC(O)c1ccc(Cl)c(O)c1 (stereo not drawn)	6.35	–	1.1
CS(=O)(=O)Nc1ccc(C(O)CN)cc1O (stereo not drawn)	3.2	–	0.8
NCC(O)c1ccc(O)c(C2CCCCC2)c1 (stereo not drawn)	6.73	–	1.1
COc1ccc(C(O)CN)cc1O (stereo not drawn)	4.97	–	1
NC[C@H](O)c1ccc(O)c(O)c1	8.8	–	1
NCC(O)c1ccc(O)c(Cl)c1 (stereo not drawn)	5.85	–	1
NCC(O)c1ccc(O)c(I)c1 (stereo not drawn)	5.5	–	0.9
NCC(O)c1ccc(C2CCCCC2)c(O)c1 (stereo not drawn)	4.86	–	0.7
CC(C)c1ccc(C(O)CN)cc1O (stereo not drawn)	5	–	0.7
